Measurements reported in ChEMBL document CHEMBL1629438, “Selective peroxisome proliferator-activated receptor δ isosteric selenium agonists as potent anti-atherogenic agents in vivo” (Bioorg Med Chem Lett, 2010).
Active and inactive are the calls of the source. No cut-off for these calls is given here.

Legend:
[1] = target: T1, Peroxisome proliferator-activated receptor alpha (Mus musculus) (UniProt P23204); assay: Agonist activity at mouse PPAR-alpha expressed in african green monkey CV-1 cells after 24 hrs by luciferase reporter gene assay; format: functional, cell-based
T1 sequence (whole entry): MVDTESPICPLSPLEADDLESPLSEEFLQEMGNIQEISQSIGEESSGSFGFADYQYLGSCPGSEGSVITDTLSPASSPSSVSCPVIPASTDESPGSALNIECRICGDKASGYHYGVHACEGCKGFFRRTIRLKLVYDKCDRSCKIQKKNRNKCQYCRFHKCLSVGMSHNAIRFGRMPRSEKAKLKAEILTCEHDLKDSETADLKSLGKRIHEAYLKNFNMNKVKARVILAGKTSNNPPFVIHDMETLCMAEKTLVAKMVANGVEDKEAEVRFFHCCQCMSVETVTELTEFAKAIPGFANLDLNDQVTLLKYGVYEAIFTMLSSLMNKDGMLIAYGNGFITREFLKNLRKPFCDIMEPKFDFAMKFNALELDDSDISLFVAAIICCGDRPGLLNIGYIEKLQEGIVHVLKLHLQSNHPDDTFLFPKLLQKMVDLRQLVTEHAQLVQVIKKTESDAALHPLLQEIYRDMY

[2] = target: T2, Peroxisome proliferator-activated receptor gamma (Mus musculus) (UniProt P37238); assay: Agonist activity at mouse PPAR-gammaexpressed in african green monkey CV-1 cells after 24 hrs by luciferase reporter gene assay; format: functional, cell-based
T2 sequence (whole entry): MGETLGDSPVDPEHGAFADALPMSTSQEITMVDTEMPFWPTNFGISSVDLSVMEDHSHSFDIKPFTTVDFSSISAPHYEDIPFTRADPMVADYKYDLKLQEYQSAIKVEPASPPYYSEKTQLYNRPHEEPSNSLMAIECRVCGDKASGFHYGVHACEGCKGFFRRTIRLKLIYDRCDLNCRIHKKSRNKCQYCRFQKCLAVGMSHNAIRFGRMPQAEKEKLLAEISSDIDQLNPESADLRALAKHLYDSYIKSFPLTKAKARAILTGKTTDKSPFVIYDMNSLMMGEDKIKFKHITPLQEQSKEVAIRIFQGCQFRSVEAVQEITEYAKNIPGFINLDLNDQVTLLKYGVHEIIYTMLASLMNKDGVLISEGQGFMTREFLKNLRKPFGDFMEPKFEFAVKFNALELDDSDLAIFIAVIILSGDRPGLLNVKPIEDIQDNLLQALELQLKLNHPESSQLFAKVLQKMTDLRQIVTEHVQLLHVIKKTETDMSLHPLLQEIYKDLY

Mus musculus [3] = assay: Antiatherogenic effect in HC/HF diet-fed apolipoprotein E-deficient C57BL/6J mouse assessed as increase in HDL-cholesterol at 2 mg/kg/day for 4 weeks; format: functional, organism-based
Procedure, shortened: (§1)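 Apoe-/- mice, eight weeks old, fed an atherogenic HC/HF diet (1.25% cholesterol, 21% fat) for 14 weeks. They received 2 mg/kg/day of test agent (n = 7) or vehicle (n = 6) over the final 4 weeks, then were compared with the vehicle group.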

[4] = Drug level in LDLR-deficient mouse serum at 60 mg/kg; format: ADME, organism-based; design: dose 60 mg/kg
Mus musculus [5] = assay: Toxicity in LDLR-deficient mouse assessed as increase in liver weight at 60 mg/kg; format: organism-based; design: dose 60 mg/kg; conditions: in vivo
[6] = target: T3, Peroxisome proliferator-activated receptor alpha (Homo sapiens, UniProt Q07869); assay: Agonist activity at human PPAR-alpha expressed in african green monkey CV-1 cells after 24 hrs by luciferase reporter gene assay; format: functional, cell-based
T3 sequence (Q07869 whole entry): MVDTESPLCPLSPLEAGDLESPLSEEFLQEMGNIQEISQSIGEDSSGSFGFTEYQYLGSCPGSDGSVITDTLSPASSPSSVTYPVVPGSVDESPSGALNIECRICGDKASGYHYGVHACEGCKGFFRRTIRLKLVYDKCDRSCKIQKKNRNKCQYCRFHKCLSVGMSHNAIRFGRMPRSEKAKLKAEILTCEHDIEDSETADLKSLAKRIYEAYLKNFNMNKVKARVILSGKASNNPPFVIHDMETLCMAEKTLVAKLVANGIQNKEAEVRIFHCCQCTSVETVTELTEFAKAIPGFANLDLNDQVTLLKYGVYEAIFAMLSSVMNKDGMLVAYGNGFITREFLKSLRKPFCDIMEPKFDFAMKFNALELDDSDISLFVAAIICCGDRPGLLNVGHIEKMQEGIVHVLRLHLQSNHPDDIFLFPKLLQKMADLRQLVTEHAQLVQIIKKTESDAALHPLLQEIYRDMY
Procedure, shortened: (§2)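 Cell-based co-transfection reporter assay, with EC50 values derived for each PPAR subtype.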

[7] = target: T4, Peroxisome proliferator-activated receptor delta (Homo sapiens, UniProt Q03181); assay: Agonist activity at human PPAR-delta expressed in african green monkey CV-1 cells after 24 hrs by luciferase reporter gene assay; format: functional, cell-based; procedure, shortened: as §2
T4 sequence (Q03181 whole entry): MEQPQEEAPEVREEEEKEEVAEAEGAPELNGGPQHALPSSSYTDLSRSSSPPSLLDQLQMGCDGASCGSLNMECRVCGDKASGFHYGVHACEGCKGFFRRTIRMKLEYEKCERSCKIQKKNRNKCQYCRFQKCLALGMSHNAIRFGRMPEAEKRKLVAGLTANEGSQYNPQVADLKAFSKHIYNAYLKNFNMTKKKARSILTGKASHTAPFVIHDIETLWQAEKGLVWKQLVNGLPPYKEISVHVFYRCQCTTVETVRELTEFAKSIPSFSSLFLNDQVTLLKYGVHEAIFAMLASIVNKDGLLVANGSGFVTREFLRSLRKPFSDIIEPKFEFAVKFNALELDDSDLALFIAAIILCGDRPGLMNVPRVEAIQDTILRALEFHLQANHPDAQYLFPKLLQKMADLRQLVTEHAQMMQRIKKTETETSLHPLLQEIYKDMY

[8] = target: T5, Peroxisome proliferator-activated receptor gamma (Homo sapiens, UniProt P37231); assay: Agonist activity at human PPAR-gamma expressed in african green monkey CV-1 cells after 24 hrs by luciferase reporter gene assay; format: functional, cell-based
T5 sequence (P37231 whole entry): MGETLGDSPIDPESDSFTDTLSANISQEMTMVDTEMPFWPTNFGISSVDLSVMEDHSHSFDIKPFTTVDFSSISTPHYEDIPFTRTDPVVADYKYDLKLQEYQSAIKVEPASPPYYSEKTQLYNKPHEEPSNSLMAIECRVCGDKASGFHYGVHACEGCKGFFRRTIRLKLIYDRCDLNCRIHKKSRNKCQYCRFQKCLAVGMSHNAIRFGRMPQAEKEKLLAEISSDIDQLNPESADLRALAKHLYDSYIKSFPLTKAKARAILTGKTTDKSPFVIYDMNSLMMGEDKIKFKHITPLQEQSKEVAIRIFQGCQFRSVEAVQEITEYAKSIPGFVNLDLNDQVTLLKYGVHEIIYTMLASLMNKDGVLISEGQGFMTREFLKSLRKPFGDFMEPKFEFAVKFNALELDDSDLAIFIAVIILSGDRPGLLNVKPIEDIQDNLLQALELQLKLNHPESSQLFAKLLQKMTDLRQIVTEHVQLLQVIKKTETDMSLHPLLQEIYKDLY

[9] = target: T6, Peroxisome proliferator-activated receptor delta (Mus musculus, UniProt P35396); assay: Agonist activity at mouse PPAR-delta expressed in african green monkey CV-1 cells after 24 hrs by luciferase reporter gene assay; format: functional, cell-based
T6 sequence (P35396 whole entry): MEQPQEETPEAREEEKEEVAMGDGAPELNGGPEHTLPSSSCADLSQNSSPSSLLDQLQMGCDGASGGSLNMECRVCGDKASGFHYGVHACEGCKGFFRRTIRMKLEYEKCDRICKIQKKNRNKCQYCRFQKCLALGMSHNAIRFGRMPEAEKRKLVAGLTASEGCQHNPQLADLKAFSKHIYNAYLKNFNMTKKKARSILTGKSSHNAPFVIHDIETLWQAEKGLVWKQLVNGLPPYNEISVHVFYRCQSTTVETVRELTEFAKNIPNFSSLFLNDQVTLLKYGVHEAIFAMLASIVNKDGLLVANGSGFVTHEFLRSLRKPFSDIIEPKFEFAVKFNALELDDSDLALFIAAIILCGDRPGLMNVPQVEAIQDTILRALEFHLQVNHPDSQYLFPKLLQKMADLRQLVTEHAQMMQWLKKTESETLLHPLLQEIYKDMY

[10] = target: T7, Peroxisome proliferator-activated receptor delta (Homo sapiens) (UniProt Q03181); assay: Binding affinity to human PPAR-delta after 1 hr by TR-FRET assay
T7 sequence (whole entry): T4 sequence (Q03181 whole entry)

Mus musculus [11] = assay: Toxicity in apolipoprotein E-deficient C57BL/6J mouse assessed as weight loss at 5 mg/kg; format: organism-based; design: dose 5 mg/kg; conditions: in vivo
Mus musculus [12] = assay: Toxicity in apolipoprotein E-deficient C57BL/6J mouse assessed as weight loss at 6 mg/kg; format: organism-based; design: dose 6 mg/kg; conditions: in vivo
Mus musculus [13] = assay: Toxicity in apolipoprotein E-deficient C57BL/6J mouse assessed as weight loss at 60 mg/kg; format: organism-based; design: dose 60 mg/kg; conditions: in vivo
Mus musculus [14] = assay: Antiatherogenic effect in HC/HF diet-fed apolipoprotein E-deficient C57BL/6J mouse assessed as decrease in lesion fatty streak in aorta at 2 mg/kg/day for 4 weeks; format: functional; design: scale not given: the % may be the effect or the level left
Procedure, shortened: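 ApoE-/- mice were 8 weeks old at start. They were fed an HC/HF atherogenic diet (1.25% cholesterol, 21% fat) for 14 weeks and dosed at 2 mg/kg/day over the last 4 weeks (treated n = 7, vehicle n = 6). Mice were weighed weekly. Lesion fatty streak extent was scored throughout the aorta against vehicle.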

Mus musculus [15] = assay: Antiatherogenic effect in HC/HF diet-fed apolipoprotein E-deficient C57BL/6J mouse assessed as decrease in IL-6 gene expression at 2 mg/kg/day for 4 weeks by quantitative RT-PCR; format: functional, organism-based; procedure, shortened: as §1
Mus musculus [16] = assay: Effect on cholesterol homeostasis in HC/HF diet-fed apolipoprotein E-deficient C57BL/6J mouse assessed as effect on ICAM-1 gene expression at 2 mg/kg/day for 4 weeks by quantitative RT-PCR; format: functional, organism-based; procedure, shortened: as §1
Mus musculus [17] = assay: Effect on cholesterol homeostasis in HC/HF diet-fed apolipoprotein E-deficient C57BL/6J mouse assessed as effect on VCAM-1 gene expression at 2 mg/kg/day for 4 weeks by quantitative RT-PCR; format: functional, organism-based; procedure, shortened: as §1
Mus musculus [18] = assay: Effect on cholesterol homeostasis in HC/HF diet-fed apolipoprotein E-deficient C57BL/6J mouse assessed as effect on Il-10 gene expression at 2 mg/kg/day for 4 weeks by quantitative RT-PCR; format: functional, organism-based; procedure, shortened: as §1
Mus musculus [19] = assay: Effect on cholesterol homeostasis in HC/HF diet-fed apolipoprotein E-deficient C57BL/6J mouse assessed as effect on ABCA1 gene expression at 2 mg/kg/day for 4 weeks by quantitative RT-PCR; format: functional, organism-based; procedure, shortened: as §1
Mus musculus [20] = assay: Effect on cholesterol homeostasis in HC/HF diet-fed apolipoprotein E-deficient C57BL/6J mouse assessed as effect on CD36 gene expression at 2 mg/kg/day for 4 weeks by quantitative RT-PCR; format: functional, organism-based; procedure, shortened: as §1
Mus musculus [21] = assay: Effect on cholesterol homeostasis in HC/HF diet-fed apolipoprotein E-deficient C57BL/6J mouse assessed as effect on MCP1 gene expression at 2 mg/kg/day for 4 weeks by quantitative RT-PCR; format: functional, organism-based; procedure, shortened: as §1
Mus musculus [22] = assay: Toxicity in […] diet-fed apolipoprotein E-deficient C57BL/6J mouse assessed as weight loss at 2 mg/kg/day for 4 weeks; format: organism-based; conditions: in vivo, 672 h
Procedure, shortened: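 Eight-week-old Apoe-/- mice were kept on an HC/HF diet (1.25% cholesterol, 21% fat) for 14 weeks, with 2 mg/kg/day dosing (n = 7) or vehicle (n = 6) in the last 4 weeks. Body weight was recorded every week throughout the experimental period and compared between treated and control groups.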

Mus musculus [23] = assay: Toxicity in […] diet-fed apolipoprotein E-deficient C57BL/6J mouse assessed as increase in liver weight at 2 mg/kg/day for 4 weeks; format: organism-based; conditions: in vivo, 672 h; procedure, shortened: as §1
[24] = target: Peroxisome proliferator-activated receptor delta (Homo sapiens) (UniProt Q03181); assay: Binding affinity to human PPAR-delta after 1 hr by TR-FRET assay
Mus musculus [25] = assay: Antiatherogenic effect in apoE-deficient mouse assessed as increase in HDL-cholesterol level at 2 mg/kg/day for 4 weeks

Cc1cc(SCc2sc(-c3ccc(C(F)(F)F)c(F)c3)nc2C)ccc1OCC(=O)O
Activity [1]: Active | Activity [2]: Active | Activity (Mus musculus [3]): Active | Cmax [4]: 21 µM | Activity (Mus musculus [5]): Toxic

CCC(Oc1ccc([Se]Cc2sc(-c3ccc(C(F)(F)F)cc3)nc2C)cc1C)C(=O)O (stereo not drawn)
EC50 [6]: 83.1 nM | EC50 [7]: 6.2 nM | EC50 [8]: > 1000 nM

Cc1cc([Se]Cc2sc(-c3ccc(C(F)(F)F)c(F)c3)nc2C)ccc1OC(C)C(=O)O (stereo not drawn)
EC50 [6]: 39.4 nM | EC50 [7]: 8.5 nM | EC50 [8]: > 1000 nM

Cc1cc([Se]Cc2sc(-c3ccc(C(F)(F)F)cc3)nc2C)ccc1OCC(=O)O
EC50 [6]: > 1000 nM | EC50 [7]: 0.9 nM | EC50 [8]: > 1000 nM | Activity [1]: inactive | EC50 [9]: 2.3 nM | Activity [2]: inactive | Activity [10]: Active | Activity (Mus musculus [11]): Toxic | Activity (Mus musculus [12]): Toxic | Activity (Mus musculus [13]): Toxic | Activity (Mus musculus [14]): 25% | Activity (Mus musculus [15]): Active | Activity (Mus musculus [16]): inactive | Activity (Mus musculus [17]): inactive | Activity (Mus musculus [18]): inactive | Activity (Mus musculus [19]): inactive | Activity (Mus musculus [20]): inactive | Activity (Mus musculus [21]): inactive | Activity (Mus musculus [22]): Non-toxic | Activity (Mus musculus [23]): Non-toxic | Activity [24]: Active | Activity (Mus musculus [25]): Active
